How the values were obtained:
MDA-MB-468 = test: Antiproliferative activity against human MDA-MB-468 cells assessed as cell growth inhibition at 10 uM incubated for 48 hrs by sulforhodamine B assay relative to control; type: functional
Method in brief: (§1)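 NCI-60 single-dose screen at 10^-5 M. Cells grown in RPMI 1640 with 5% FBS and 2 mM L-glutamine, plated at 5,000–40,000 cells/well, and preincubated 24 h. Drug (DMSO stock) added and incubated 48 h at 37 °C, 5% CO2. Adherent cells fixed with cold TCA, stained with 0.4% SRB in 1% acetic acid, dye solubilized in 10 mM trizma base, A515 read. Percent growth taken against time-zero and untreated control.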

T47D = test: Antiproliferative activity against human T47D cells assessed as cell growth inhibition at 10 uM incubated for 48 hrs by sulforhodamine B assay relative to control; type: functional; method in brief: as §1
Hs-578T = test: Antiproliferative activity against human Hs-578T cells assessed as cell growth inhibition at 10 uM incubated for 48 hrs by sulforhodamine B assay relative to control; type: functional; method in brief: as §1
DU-145 = test: Antiproliferative activity against human DU-145 cells assessed as cell growth inhibition at 10 uM incubated for 48 hrs by sulforhodamine B assay relative to control; type: functional
Method in brief: (§2)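 NCI-60 one-dose prescreen at 10^-5 M. Cells grown in RPMI 1640 with 5% FBS and 2 mM glutamine, preincubated 24 h, then exposed 48 h at 37 °C. Adherent lines TCA-fixed, SRB-stained, A515 read. Growth percent relative to time-zero and control; negative values mean cell kill.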

PC-3 = test: Antiproliferative activity against human PC-3 cells assessed as cell growth inhibition at 10 uM incubated for 48 hrs by sulforhodamine B assay relative to control; type: functional; method in brief: as §1
RXF 393 = test: Antiproliferative activity against human RXF 393 cells assessed as cell growth inhibition at 10 uM incubated for 48 hrs by sulforhodamine B assay relative to control; type: functional; method in brief: as §1
ACHN = test: Antiproliferative activity against human ACHN cells assessed as cell growth inhibition at 10 uM incubated for 48 hrs by sulforhodamine B assay relative to control; type: functional
Method in brief: (§3)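 Single-dose NCI-60 prescreen at 10^-5 M. Cells in RPMI 1640 with 5% FBS and 2 mM L-glutamine, seeded 5,000–40,000 cells/well with 24 h preincubation, then drug exposure for 48 h at 37 °C under 5% CO2. Growth read by SRB staining of TCA-fixed cells at 515 nm against time-zero and untreated controls. Negative growth values denote cell kill.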

OVCAR-8 = test: Antiproliferative activity against human OVCAR-8 cells assessed as cell growth inhibition at 10 uM incubated for 48 hrs by sulforhodamine B assay relative to control; type: functional; method in brief: as §1
OVCAR-5 = test: Antiproliferative activity against human OVCAR-5 cells assessed as cell growth inhibition at 10 uM incubated for 48 hrs by sulforhodamine B assay relative to control; type: functional; method in brief: as §1
OVCAR-3 = test: Antiproliferative activity against human OVCAR-3 cells assessed as cell growth inhibition at 10 uM incubated for 48 hrs by sulforhodamine B assay relative to control; type: functional; method in brief: as §1
UACC-62 = test: Antiproliferative activity against human UACC-62 cells assessed as cell growth inhibition at 10 uM incubated for 48 hrs by sulforhodamine B assay relative to control; type: functional; method in brief: as §1
SK-MEL-2 = test: Antiproliferative activity against human SK-MEL-2 cells assessed as cell growth inhibition at 10 uM incubated for 48 hrs by sulforhodamine B assay relative to control; type: functional; method in brief: as §1
LOX IMVI = test: Antiproliferative activity against human LOX IMVI cells assessed as cell growth inhibition at 10 uM incubated for 48 hrs by sulforhodamine B assay relative to control; type: functional; method in brief: as §1
U-251 = test: Antiproliferative activity against human U-251 cells assessed as cell growth inhibition at 10 uM incubated for 48 hrs by sulforhodamine B assay relative to control; type: functional; method in brief: as §1
SNB-75 = test: Antiproliferative activity against human SNB-75 cells assessed as cell growth inhibition at 10 uM incubated for 48 hrs by sulforhodamine B assay relative to control; type: functional; method in brief: as §1
SF-268 = test: Antiproliferative activity against human SF-268 cells assessed as cell growth inhibition at 10 uM incubated for 48 hrs by sulforhodamine B assay relative to control; type: functional; method in brief: as §1
KM12 = test: Antiproliferative activity against human KM12 cells assessed as cell growth inhibition at 10 uM incubated for 48 hrs by sulforhodamine B assay relative to control; type: functional; method in brief: as §1
HT-29 = test: Antiproliferative activity against human HT-29 cells assessed as cell growth inhibition at 10 uM incubated for 48 hrs by sulforhodamine B assay relative to control; type: functional; method in brief: as §1
NCI-H522 = test: Antiproliferative activity against human NCI-H522 cells assessed as cell growth inhibition at 10 uM incubated for 48 hrs by sulforhodamine B assay relative to control; type: functional; method in brief: as §1
EKVX = test: Antiproliferative activity against human EKVX cells assessed as cell growth inhibition at 10 uM incubated for 48 hrs by sulforhodamine B assay relative to control; type: functional; method in brief: as §2
A549 = test: Antiproliferative activity against human A549 cells assessed as cell growth inhibition at 10 uM incubated for 48 hrs by sulforhodamine B assay relative to control; type: functional; method in brief: as §3
SR = test: Antiproliferative activity against human SR cells assessed as cell growth inhibition at 10 uM incubated for 48 hrs by sulforhodamine B assay relative to control; type: functional; method in brief: as §1
RPMI-8226 = test: Antiproliferative activity against human RPMI-8226 cells assessed as cell growth inhibition at 10 uM incubated for 48 hrs by sulforhodamine B assay relative to control; type: functional; method in brief: as §1
HL-60 = test: Antiproliferative activity against human HL-60 cells assessed as cell growth inhibition at 10 uM incubated for 48 hrs by sulforhodamine B assay relative to control; type: functional; method in brief: as §2
CCRF-CEM = test: Antiproliferative activity against human CCRF-CEM cells assessed as cell growth inhibition at 10 uM incubated for 48 hrs by sulforhodamine B assay relative to control; type: functional; method in brief: as §3
[1] = n-Octanol/phosphate buffer partition coefficient, logP of the compound at pH 7.4 incubated for 85 mins by shake-flask method; type: physicochemical
Method in brief: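 Octanol–water partition by shake-flask: n-octanol with 0.15 M phosphate buffer pH 7.4 at 10:1 volumes. Buffer-phase absorbance read before mixing, then shaken 50 min and centrifuged at 2500 rpm for 35 min. Buffer absorbance read again; P = (Ai−Af)/Af × Vw/Vo.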

A498 = test: Antiproliferative activity against human A498 cells assessed as cell growth inhibition at 10 uM incubated for 48 hrs by sulforhodamine B assay relative to control; type: functional; method in brief: as §3
SW-620 = test: Antiproliferative activity against human SW620 cells assessed as cell growth inhibition at 10 uM incubated for 48 hrs by sulforhodamine B assay relative to control; type: functional; method in brief: as §1
HCT-116 = test: Antiproliferative activity against human HCT-116 cells assessed as cell growth inhibition at 10 uM incubated for 48 hrs by sulforhodamine B assay relative to control; type: functional; method in brief: as §2
NCI-H460 = test: Antiproliferative activity against human NCI-H460 cells assessed as cell growth inhibition at 10 uM incubated for 48 hrs by sulforhodamine B assay relative to control; type: functional; method in brief: as §1
M14 = test: Antiproliferative activity against human M14 cells assessed as cell growth inhibition at 10 uM incubated for 48 hrs by sulforhodamine B assay relative to control; type: functional; method in brief: as §1

| SMILES | inhibition at 10 µM (MDA-MB-468) [%] | inhibition at 10 µM (T47D) [%] | inhibition at 10 µM (Hs-578T) [%] | inhibition at 10 µM (DU-145) [%] | inhibition at 10 µM (PC-3) [%] | inhibition at 10 µM (ACHN) [%] | inhibition at 10 µM (OVCAR-8) [%] | inhibition at 10 µM (OVCAR-3) [%] | inhibition at 10 µM (UACC-62) [%] | inhibition at 10 µM (SK-MEL-2) [%] | inhibition at 10 µM (LOX IMVI) [%] | inhibition at 10 µM (SNB-75) [%] | inhibition at 10 µM (SF-268) [%] | inhibition at 10 µM (KM12) [%] | inhibition at 10 µM (HT-29) [%] | inhibition at 10 µM (NCI-H522) [%] | inhibition at 10 µM (EKVX) [%] | inhibition at 10 µM (SR) [%] | inhibition at 10 µM (RPMI-8226) [%] | inhibition at 10 µM (CCRF-CEM) [%] | further results |
| --- | --- | --- | --- | --- | --- | --- | --- | --- | --- | --- | --- | --- | --- | --- | --- | --- | --- | --- | --- | --- | --- |
| Brc1cn2ccnc2c(-c2ccc3ncn(C4CCCCC4)c3c2)n1 | 44.4 | 49.7 | 16.1 | 6.2 | 17.2 | 11.5 | 4.92 | 15.8 | 19.8 | 10.2 | 15.2 | 21.2 | 17.1 | 67.7 | 5.21 | 16.2 | 12 | 26.8 | 14.9 | 7.68 | inhibition at 10 µM (RXF 393): 5.58%; inhibition at 10 µM (OVCAR-5): 6.64%; inhibition at 10 µM (U-251): 1.5%; inhibition at 10 µM (A549): 9.36%; inhibition at 10 µM (HL-60): 18% |
| c1ccc2c(-c3cn4ccnc4c(-c4ccc5ncn(C6CCCCC6)c5c4)n3)cccc2c1 | 10.4 | 41.3 | 3.62 | 5.1 | 36.5 | 6.49 | – | 2.38 | 16.7 | 2.3 | 7.43 | 16.5 | 7.84 | 11.1 | 4.11 | 19.3 | 13.2 | 6.92 | 22.9 | 17.5 | logD at 1.417 h [1]: 1.44; inhibition at 10 µM (A498): 14%; inhibition at 10 µM (SW-620): 5.34%; inhibition at 10 µM (HCT-116): 17.9%; inhibition at 10 µM (NCI-H460): 3.61%; inhibition at 10 µM (HL-60): 38.9% |
| c1ccc(Cn2cnc3ccc(-c4nc(-c5cccc6ccccc56)cn5ccnc45)cc32)cc1 | – | 73.8 | 5.98 | – | 31.4 | 12.3 | 6.22 | 1.44 | 12.9 | 16.9 | 16.5 | 16.2 | 10.3 | 11 | 18.6 | 29.3 | 24.6 | 12.4 | 26.9 | 6.22 | logD at 1.417 h [1]: 2; inhibition at 10 µM (A498): 6.74%; inhibition at 10 µM (OVCAR-5): 1.83%; inhibition at 10 µM (M14): 4.41%; inhibition at 10 µM (U-251): 5.53%; inhibition at 10 µM (HCT-116): 32.9%; inhibition at 10 µM (NCI-H460): 3.8%; inhibition at 10 µM (A549): 7.31% |

Reference: ChEMBL document CHEMBL5247578, “Effective synthesis of benzimidazoles-imidazo[1,2-a]pyrazine conjugates: A comparative study of mono-and bis-benzimidazoles for antitumor activity” (Eur J Med Chem, 2019)
